# OXTR agonist = agonists of human oxytocin receptor; P30559; CHO-OTR cells, Fluo-8 calcium fluorescence; normalized: DMSO 0%, oxytocin 100%; activation, % at 3 µM; 320,000 compounds, 0.32% hits; AID 2435;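 active = activation above the mean of all tested compounds plus 3 SD, cutoff set per screening run, cut at about 20% in these data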;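 note: peak over basal fluorescence ratio from a 100 s FLIPR kinetic read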
# TRPML3 ag = activates the human TRPML3 channel; Q8TDD5; HEK293 TRPML3-YFP, Fluo-8 calcium fluorescence; 100% = the carbachol control signal; activation, % at 3 µM; 220,000 compounds, 0.29% hits; AID 1448;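 active = activation above its plate's cutoff, the mean activation of the plate's test wells plus 3 SD, cut at about 12% in these data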;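 note: 0% = DMSO only wells and 100% = carbachol wells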
# Target sequence (Q8TDD5 whole entry, looked up): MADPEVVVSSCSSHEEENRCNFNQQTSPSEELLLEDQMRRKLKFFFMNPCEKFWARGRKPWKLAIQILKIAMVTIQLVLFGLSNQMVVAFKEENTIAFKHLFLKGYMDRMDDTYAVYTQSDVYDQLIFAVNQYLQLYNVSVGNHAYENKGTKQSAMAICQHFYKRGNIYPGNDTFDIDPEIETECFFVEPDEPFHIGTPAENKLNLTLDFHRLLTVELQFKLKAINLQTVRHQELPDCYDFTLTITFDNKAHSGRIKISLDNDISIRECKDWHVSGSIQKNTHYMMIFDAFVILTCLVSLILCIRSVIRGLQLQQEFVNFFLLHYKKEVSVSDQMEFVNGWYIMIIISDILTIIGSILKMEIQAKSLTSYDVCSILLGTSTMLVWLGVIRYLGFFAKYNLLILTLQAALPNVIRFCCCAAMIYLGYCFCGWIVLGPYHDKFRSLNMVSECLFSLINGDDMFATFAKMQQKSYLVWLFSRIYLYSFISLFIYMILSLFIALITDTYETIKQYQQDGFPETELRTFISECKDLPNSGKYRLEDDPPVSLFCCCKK
#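 system = HEK293 cells stably carrying human TRPML3-YFP | doses = one concentration, 3 µM nominal, 0.3% DMSO | timing = dye loading 1 h 37 °C then 30 min ambient, 125 s read | detection = Fluo-8 calcium dye fluorescence, ex 470-495, em 515-575 nm | benchmarks = high control carbachol 87 µM, low control DMSO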
# OXTR potentiator = potentiators of human oxytocin receptor; activation, % at 3 µM; P30559; 320,000 compounds, 0.061% hits; CHO-OTR cells, Fluo-8 calcium fluorescence, potentiator mode; 0% = oxytocin EC15, 100% = EC100;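 active = activation above that plate's cutoff, the mean activation of tested compounds plus 3 SD, cut at about 6.6% in these data, passing the limit was not always enough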;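 note: 100% uses oxytocin at 75 nM as the full agonist control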
#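 Assay system: CHO-OTR cells, human receptor / Also added: oxytocin at about EC15, sub-maximal agonist stimulus / Dosing: single dose, 3.0 µM nominal final compound concentration / Incubation: 6 min pre-incubation, 100 s read / Technique: Fluo-8 calcium dye fluorescence / Read-out: % activation vs EC15 and EC100 oxytocin / Benchmarks: EC15 oxytocin low, 75 nM oxytocin high / Replicates: singlicate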
# TRPN1 ag = activates the zebrafish TRPN1 channel; HEK293 zebrafish TRPN1-YFP, Fluo-8 calcium fluorescence; 100% = response to 87 µM carbachol; activation, % at 3 µM; 220,000 compounds, 0.18% hits;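 active = activation above its plate's cutoff, the mean activation of test wells on that plate plus 3 SD, cut at about 19% in these data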;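 note: 0% = DMSO alone and 100% = 87 µM carbachol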
#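 Material – zebrafish TRPN1-YFP in HEK293 cells · Doses – 3 µM single point · Schedule – dye 1 h 37 °C plus 30 min RT · Signal – Fluo-8 calcium fluorescence, excitation 470-495 nm, emission 515-575 nm · Read-out – % activation versus carbachol response · Control set – carbachol high, DMSO low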
# V1R ag counter = V1a receptor agonism, counter-screen for OXTR agonists; CHO-V1R cells, Fluo-8 calcium fluorescence, agonist mode; 0% DMSO, 100% 3 nM vasopressin; activation, % at 3 µM; AID 2797; 320,000 compounds, 0.25% hits;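 active = activation above the mean activation of all tested compounds plus 3 SD, per screening run, cut at about 20% in these data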;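 note: signal is peak over basal fluorescence ratio across a 100 second FLIPR read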
# OXTR ag confirm = confirmation of human oxytocin receptor agonists; shares compounds with OXTR agonist; CHO-OTR cells, Fluo-8 calcium fluorescence, agonist; activation, % at 3 µM; 390 compounds, 20% hits;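 active = mean activation above about 20% derived from the earlier single-dose screen, limit read from the data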;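 note: peak over minimum fluorescence ratio per well during a 100 second FLIPR read; 0% = DMSO alone and 100% = oxytocin high control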
# V1aR counter 3x = activates V1a receptor in oxytocin agonist counter-screen | AID 434991 | shares compounds with OXTR agonist | activation, % at 3 µM | CHO-V1R cells, Fluo-8 calcium fluorescence | 390 compounds, 10% hits;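 active = mean activation over triplicate exceeds the hit threshold set in the earlier primary screen, cut at about 20% in these data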;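 note: peak over basal fluorescence ratio within a 100 second read; 0% = DMSO alone and 100% = 3 nM vasopressin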
# * marks the source's active call; other numbers are inactive results; x = no result shown. A selection: hits, their analogues and other compounds. The true share with any hit is near 0.58%.
SMILES,OXTR agonist,TRPML3 ag,OXTR potentiator,TRPN1 ag,V1R ag counter,OXTR ag confirm,V1aR counter 3x
CC(=O)Nc1ccc(/C(C)=N/Nc2nc(Nc3cccc4ccccc34)nc(N3CCOCC3)n2)cc1,25*,5,-13,9,12,0,0
CC(C)(C)OC(=O)C[C@H]1C/C=C\C[C@H](CC(=O)N(CCO)Cc2ccccc2)C(=O)N[C@H](C(C)(C)C)COC1=O,-1,x,-3,x,-1,x,x
Cc1cc(/C=C(\C#N)C(N)=O)c(C)n1-c1ccc(N2CCOCC2)c([N+](=O)[O-])c1,23*,1,-6,-1,11,12,19
Cc1ccc(C2(c3ccccc3)NC(=O)N(CC(=O)NCc3ccccc3)C2=O)cc1C (stereo unspecified),-1,x,-9,x,-1,x,x
CCOc1ccc(-c2c(C(=O)N/N=C(\C)c3cccs3)nnn2-c2nonc2N)cc1,4,x,-6,x,11,x,x
CCc1ccc(Nc2cc(=O)n(C3CCCCC3)c(=O)[nH]2)cc1,25*,7,-16,8,17,33*,30*
CCS(=O)(=O)N1CCC(C(=O)NCc2ccc(OC)cc2)CC1,1,1,4,0,1,x,x
Nc1nc2ccccc2n1Cc1ccc(Cl)c(Cl)c1,25*,x,-24,x,13,6,4
O=C(Nc1ccc(Cl)c(Cl)c1)c1cccc(S(=O)(=O)NCc2cccnc2)c1,20*,3,-14,5,13,9,9
COC(=O)c1ccc(CN(c2ccccc2Cl)S(C)(=O)=O)cc1,-1,0,-8,-2,1,x,x
C#CCOCCOCCOCCNc1nc(N2CCN(C(=O)CCCCCCCCCCNC(=O)[C@H](CCCCN)n3cc(CCO)nn3)CC2)nc(N2CCN(C(=O)CCCCCCCCCCNC(=O)[C@@H]([C@H](C)O)n3cc(C)nn3)CC2)n1,1,x,-8,x,12,x,x
Cc1cccc(Nc2nc(Cl)ncc2F)c1C,-1,x,-10,x,0,x,x
COC(=O)c1ccc(N2CCN(C)CC2)c(NC(=O)c2cccs2)c1,1,x,-10,x,0,x,x
C#CCOCCOCCOCCNc1nc(N2CCN(C(=O)CCCCCCCCCCNC(=O)[C@H]([C@@H](C)CC)n3cc(CCCCCN)nn3)CC2)nc(N2CCN(C(=O)CCCCCCCCCCNC(=O)[C@H](CO)n3cc(CCCCCN)nn3)CC2)n1,22*,x,-18,x,46*,x,x
Cc1ccc(Cl)cc1N1CCN(C(=O)C2CCN(S(=O)(=O)c3c(C)nn(C)c3C)CC2)CC1,21*,1,-12,4,16,12,11
CC(=O)Nc1ccc(OCC(O)Cn2c3ccccc3c3ccccc32)c(C)c1 (stereo unspecified),22*,2,-13,5,13,9,8
O=C(Nc1cccc([N+](=O)[O-])c1)c1cc2ccccc2cc1O,25*,17*,-9,27*,14,16,13
N#C/C(=C\c1ccc(N2CCOCC2)o1)C(=O)NC1CCCCC1,14,5,-8,8,15,x,x
CC1CCCC(NC(=O)CSc2nnc(C(F)(F)F)n2C)C1C (stereo unspecified),0,x,-3,x,0,x,x
O=C(CN1CCN(c2cccc(C(F)(F)F)c2)CC1)N(C1CCCC1)C1CCS(=O)(=O)C1 (stereo unspecified),-1,x,-2,x,-1,x,x
N#C/C(=C(/O)c1ccc(Cl)c([N+](=O)[O-])c1)c1nc2ccccc2[nH]1,26*,3,-6,10,8,4,6
CN(CC(=O)Nc1ccc(Cl)cc1)c1ccc(S(=O)(=O)N2CCCCC2)cc1[N+](=O)[O-],1,0,-8,-1,2,x,x
Cc1ccccc1NC(=O)c1nnn(-c2ccc3c(c2)OCCO3)c1N,21*,x,-16,x,9,2,2
COc1ccc(CN2CCN(CC(O)Cn3c4ccccc4c4ccccc43)CC2)cc1 (stereo unspecified),24*,2,-18,1,12,8,4
Nc1ccc(Br)c2c1C(=O)c1ccccc1C2=O,34*,9,-13,12,10,6,3
SMILES,OXTR agonist,TRPML3 ag,OXTR potentiator,TRPN1 ag,V1R ag counter,OXTR ag confirm,V1aR counter 3x
O=C(NCC1CCN(Cc2cccc(Cl)c2)CC1)Nc1ccc(Cl)cc1,23*,x,-21,x,19,5,6
CC1=CC(=O)c2ccccc2C1=O,-1,1,-6,2,0,x,x
CCCCNC(=S)NC(=O)c1ccc([N+](=O)[O-])cc1,-3,0,-9,-3,-1,x,x
CCCc1ccc(Oc2c(-c3ccc(O)c(C)c3O)n[nH]c2C)cc1,20*,2,-6,10,16,22*,13
CC(Oc1ccccc1)C(=O)Nc1ccc(NC(=O)c2ccccc2)cc1 (stereo unspecified),1,x,-1,x,1,x,x
COc1ccc(CNc2ncnc3c2[nH]c2ccccc23)cc1,26*,11,-16,15,16,22*,18
CC(=O)Nc1ccc(S(=O)(=O)N2CCSc3ccccc32)cc1,5,x,-7,x,4,x,x
O=C(COc1ccc2ccc(=O)oc2c1)Nc1cccc(S(=O)(=O)N2CCCCC2)c1,21*,x,-10,x,12,8,9
CC(C)(C)N(NC(=O)c1ccccc1)C(=O)c1ccc(C(=O)N(NC(=O)c2ccccc2)C(C)(C)C)cc1,0,1,-7,0,1,x,x
COC(=O)C(NC(=O)c1ccccc1C)(Nc1ncc(S(=O)(=O)c2ccc([N+](=O)[O-])cc2)s1)C(F)(F)F (stereo unspecified),26*,6,-23,5,20,16,9
COc1cccc(CNCCc2c[nH]c3ccccc23)c1OCc1ccc(F)cc1,18,1,-26,2,8,x,x
O=C(NCc1ccc(OC(F)(F)F)cc1)c1cccc2c1C(=O)c1ccc(N3CCC(Cc4ccccc4)CC3)cc1S2(=O)=O,23*,x,-2,x,6,22*,27*
Cc1c(Cl)cccc1-c1ccc(CNCc2ccccn2)o1,1,x,-6,x,1,x,x
Cc1ccc(Oc2ccc(NC(=O)C3=CC=CN4CCS(=O)(=O)N=C34)cc2)cc1,24*,x,-12,x,7,9,2
Cc1cc(OCCOCCNCc2ccccc2)ccc1C(C)C,22*,x,-15,x,11,3,1
O=C(CCc1cn(Cc2ccc(F)cc2)c2ccccc12)N1CCOCC1,20*,x,-24,x,5,-1,0
NS(=O)(=O)c1ccc(CCNCc2cc(Cl)ccc2OCc2ccccc2)cc1,22*,x,-23,x,17,8,8
COC(=O)C1=C(C)N(Cc2ccccc2)C(=NCc2cccc(Cl)c2)N[C@H]1c1cccc(F)c1,22*,x,-10,x,13,12,6
